Experimental findings from ChEMBL document CHEMBL5107944, “Rational design of selective inhibitors of PARP4” (RSC Med Chem, 2021) are described below.

Experiment [1] addresses T1, Protein mono-ADP-ribosyltransferase PARP15 (Homo sapiens, UniProt Q460N3).
T1 sequence (Q460N3 whole entry): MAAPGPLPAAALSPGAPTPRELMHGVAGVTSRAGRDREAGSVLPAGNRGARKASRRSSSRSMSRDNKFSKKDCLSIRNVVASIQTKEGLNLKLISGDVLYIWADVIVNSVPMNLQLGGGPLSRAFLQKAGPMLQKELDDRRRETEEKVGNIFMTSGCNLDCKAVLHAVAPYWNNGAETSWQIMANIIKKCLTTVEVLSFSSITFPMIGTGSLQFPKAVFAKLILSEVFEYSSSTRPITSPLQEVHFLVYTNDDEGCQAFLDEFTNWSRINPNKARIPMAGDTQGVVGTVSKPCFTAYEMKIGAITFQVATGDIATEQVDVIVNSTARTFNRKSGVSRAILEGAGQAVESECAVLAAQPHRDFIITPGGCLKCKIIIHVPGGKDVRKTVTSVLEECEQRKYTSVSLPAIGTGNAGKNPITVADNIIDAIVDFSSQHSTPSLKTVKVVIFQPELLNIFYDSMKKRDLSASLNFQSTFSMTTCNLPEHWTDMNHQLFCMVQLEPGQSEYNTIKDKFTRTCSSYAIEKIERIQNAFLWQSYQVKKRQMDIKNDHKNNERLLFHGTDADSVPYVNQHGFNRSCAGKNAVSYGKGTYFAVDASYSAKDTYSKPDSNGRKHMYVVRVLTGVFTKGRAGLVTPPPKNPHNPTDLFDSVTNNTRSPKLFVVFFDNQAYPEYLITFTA
The experiment in a line: Inhibition of N-terminal His-tagged human PARP15 catalytic domain expressed in Escherichia coli BL21 (DE3) preincubated with 6-a-NAD+ for 5 to 10 mins followed by enzyme addition and measured after 60 mins using NAD+ as substrate byHRP based chemiluminescence assay. In short, it runs like this: (§1)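 Plate-based PASTA assay. His6-SRPK2 is captured on nickel-coated wells as the ADP-ribosylation substrate in HEPES pH 7.5 buffer with NaCl, MgCl2 and TCEP. Recombinant PARP is added at 4–400 nM (2×). Inhibitor (0–200 μM) is premixed with 200 μM 6-a-NAD+ (2×) and reacted 60 min at 30 °C. Incorporated label is click-conjugated to biotin-azide and detected with streptavidin-HRP by chemifluorescence (ex 570/em 600). IC50 is the mean of ≥3 independent assays.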

Experiment [2] addresses Protein mono-ADP-ribosyltransferase PARP4 (Homo sapiens, UniProt Q9UKK3). In words: Inhibition of N-terminal His-tagged recombinant human PARP4 brct-catalytic domain (369 to 573 residues) expressed in Escherichia coli BL21 (DE3) preincubated with 6-a-NAD+ for 5 to 10 mins followed by enzyme addition and measured after 60 mins using NAD+ as substrate byHRP based chemiluminescence assay. In short, it runs like this:
as §1

The target of experiment [3] is Poly [ADP-ribose] polymerase 1 (Homo sapiens, UniProt P09874). In words: Inhibition of N-terminal His-tagged full length human PARP1 expressed in Escherichia coli BL21 (DE3) preincubated with 6-a-NAD+ for 5 to 10 mins followed by enzyme addition and measured after 60 mins using NAD+ as substrate byHRP based chemiluminescence assay. In short, it runs like this: as §1

For experiment [4], the target named is Poly [ADP-ribose] polymerase 2 (Homo sapiens, UniProt Q9UGN5). The experiment in a line: Inhibition of N-terminal His-tagged full length human PARP2 expressed in Escherichia coli BL21 (DE3) preincubated with 6-a-NAD+ for 5 to 10 mins followed by enzyme addition and measured after 60 mins using NAD+ as substrate byHRP based chemiluminescence assay. In short, it runs like this: as §1

Experiment [5] addresses T2, Protein mono-ADP-ribosyltransferase PARP11 (Homo sapiens, UniProt Q9NR21).
T2 sequence (Q9NR21 whole entry): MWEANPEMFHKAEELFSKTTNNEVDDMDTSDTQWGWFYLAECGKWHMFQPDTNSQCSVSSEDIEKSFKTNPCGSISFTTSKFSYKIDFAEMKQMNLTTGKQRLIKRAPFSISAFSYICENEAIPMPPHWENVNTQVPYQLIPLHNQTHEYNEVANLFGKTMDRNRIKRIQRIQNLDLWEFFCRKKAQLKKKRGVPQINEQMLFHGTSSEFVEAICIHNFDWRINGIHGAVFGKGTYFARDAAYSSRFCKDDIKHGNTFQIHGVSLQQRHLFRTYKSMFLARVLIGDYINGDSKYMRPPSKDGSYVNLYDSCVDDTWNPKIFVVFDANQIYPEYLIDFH
In words: Inhibition of N-terminal His-tagged full length human PARP11 expressed in Escherichia coli BL21 (DE3) preincubated with 6-a-NAD+ for 5 to 10 mins followed by enzyme addition and measured after 60 mins using NAD+ as substrate byHRP based chemiluminescence assay. In short, it runs like this: as §1

Sequence of Protein mono-ADP-ribosyltransferase PARP4 (Q9UKK3 whole entry, the tested form may be a part): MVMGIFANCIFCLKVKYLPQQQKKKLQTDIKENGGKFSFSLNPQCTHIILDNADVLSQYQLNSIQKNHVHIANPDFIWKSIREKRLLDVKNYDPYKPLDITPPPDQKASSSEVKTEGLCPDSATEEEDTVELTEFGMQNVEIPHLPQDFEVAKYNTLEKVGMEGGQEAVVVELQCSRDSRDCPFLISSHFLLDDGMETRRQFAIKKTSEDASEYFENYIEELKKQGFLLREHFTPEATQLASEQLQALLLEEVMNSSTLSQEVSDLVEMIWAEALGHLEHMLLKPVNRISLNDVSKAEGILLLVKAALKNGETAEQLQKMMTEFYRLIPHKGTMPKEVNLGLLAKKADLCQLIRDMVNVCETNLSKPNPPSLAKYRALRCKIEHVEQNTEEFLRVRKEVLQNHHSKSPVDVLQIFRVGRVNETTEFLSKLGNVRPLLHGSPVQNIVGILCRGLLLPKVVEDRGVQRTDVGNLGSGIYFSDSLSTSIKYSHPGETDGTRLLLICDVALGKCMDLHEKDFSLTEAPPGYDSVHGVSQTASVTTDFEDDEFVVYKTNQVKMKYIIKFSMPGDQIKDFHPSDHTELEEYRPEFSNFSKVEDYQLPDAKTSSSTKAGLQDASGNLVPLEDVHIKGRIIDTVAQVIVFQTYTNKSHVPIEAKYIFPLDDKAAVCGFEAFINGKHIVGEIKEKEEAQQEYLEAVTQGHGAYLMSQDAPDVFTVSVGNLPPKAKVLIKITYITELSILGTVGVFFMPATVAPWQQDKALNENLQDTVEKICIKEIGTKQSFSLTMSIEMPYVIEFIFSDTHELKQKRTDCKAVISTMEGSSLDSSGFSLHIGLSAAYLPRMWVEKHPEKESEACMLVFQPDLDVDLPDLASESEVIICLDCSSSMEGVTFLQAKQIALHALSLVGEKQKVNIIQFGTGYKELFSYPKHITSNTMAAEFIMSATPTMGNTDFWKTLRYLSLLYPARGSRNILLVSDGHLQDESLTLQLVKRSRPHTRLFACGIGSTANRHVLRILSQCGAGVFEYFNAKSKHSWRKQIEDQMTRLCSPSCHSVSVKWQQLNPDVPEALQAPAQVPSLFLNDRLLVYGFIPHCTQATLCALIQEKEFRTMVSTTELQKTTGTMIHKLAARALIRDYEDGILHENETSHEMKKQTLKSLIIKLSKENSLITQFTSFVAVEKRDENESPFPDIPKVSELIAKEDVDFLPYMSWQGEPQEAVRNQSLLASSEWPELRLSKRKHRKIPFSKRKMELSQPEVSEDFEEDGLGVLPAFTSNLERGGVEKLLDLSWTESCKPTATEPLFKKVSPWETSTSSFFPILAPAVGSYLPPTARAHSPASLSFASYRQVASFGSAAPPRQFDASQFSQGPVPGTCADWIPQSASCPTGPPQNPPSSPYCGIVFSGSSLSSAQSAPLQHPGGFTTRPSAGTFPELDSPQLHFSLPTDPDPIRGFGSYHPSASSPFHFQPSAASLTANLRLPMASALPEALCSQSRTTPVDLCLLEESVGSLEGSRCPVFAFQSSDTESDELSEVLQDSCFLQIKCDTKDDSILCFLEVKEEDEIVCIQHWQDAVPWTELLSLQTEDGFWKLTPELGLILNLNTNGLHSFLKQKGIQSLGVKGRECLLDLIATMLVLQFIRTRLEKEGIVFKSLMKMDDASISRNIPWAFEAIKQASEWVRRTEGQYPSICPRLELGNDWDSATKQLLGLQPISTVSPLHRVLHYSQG
Sequence of Poly [ADP-ribose] polymerase 1 (P09874 whole entry): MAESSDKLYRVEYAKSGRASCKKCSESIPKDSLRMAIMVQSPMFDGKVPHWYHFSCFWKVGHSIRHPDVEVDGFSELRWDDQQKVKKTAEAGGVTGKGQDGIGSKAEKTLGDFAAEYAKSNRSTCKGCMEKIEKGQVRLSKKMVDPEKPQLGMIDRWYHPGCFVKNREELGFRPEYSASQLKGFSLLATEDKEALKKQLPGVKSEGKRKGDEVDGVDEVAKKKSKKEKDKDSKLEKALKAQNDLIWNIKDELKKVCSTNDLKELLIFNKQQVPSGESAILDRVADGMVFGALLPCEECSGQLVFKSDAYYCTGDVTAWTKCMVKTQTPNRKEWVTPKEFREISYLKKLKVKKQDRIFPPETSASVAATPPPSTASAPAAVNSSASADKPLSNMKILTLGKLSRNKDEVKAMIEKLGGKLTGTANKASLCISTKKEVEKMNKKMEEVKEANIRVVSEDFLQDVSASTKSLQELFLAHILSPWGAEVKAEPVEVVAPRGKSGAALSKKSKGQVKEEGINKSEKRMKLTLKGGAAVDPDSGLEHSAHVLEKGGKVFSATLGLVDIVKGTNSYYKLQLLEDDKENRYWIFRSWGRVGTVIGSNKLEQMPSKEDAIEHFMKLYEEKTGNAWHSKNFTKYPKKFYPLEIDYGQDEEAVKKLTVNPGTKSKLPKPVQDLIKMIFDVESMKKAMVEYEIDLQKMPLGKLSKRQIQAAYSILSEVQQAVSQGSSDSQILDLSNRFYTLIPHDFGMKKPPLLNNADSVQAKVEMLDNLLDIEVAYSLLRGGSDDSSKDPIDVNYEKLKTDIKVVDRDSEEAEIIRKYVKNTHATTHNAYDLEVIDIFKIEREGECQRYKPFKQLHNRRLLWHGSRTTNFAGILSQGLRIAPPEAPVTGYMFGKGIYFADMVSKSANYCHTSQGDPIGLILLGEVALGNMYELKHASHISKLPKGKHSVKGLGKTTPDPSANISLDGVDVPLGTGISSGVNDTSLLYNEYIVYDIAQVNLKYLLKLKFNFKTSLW
Sequence of Poly [ADP-ribose] polymerase 2 (Q9UGN5 whole entry): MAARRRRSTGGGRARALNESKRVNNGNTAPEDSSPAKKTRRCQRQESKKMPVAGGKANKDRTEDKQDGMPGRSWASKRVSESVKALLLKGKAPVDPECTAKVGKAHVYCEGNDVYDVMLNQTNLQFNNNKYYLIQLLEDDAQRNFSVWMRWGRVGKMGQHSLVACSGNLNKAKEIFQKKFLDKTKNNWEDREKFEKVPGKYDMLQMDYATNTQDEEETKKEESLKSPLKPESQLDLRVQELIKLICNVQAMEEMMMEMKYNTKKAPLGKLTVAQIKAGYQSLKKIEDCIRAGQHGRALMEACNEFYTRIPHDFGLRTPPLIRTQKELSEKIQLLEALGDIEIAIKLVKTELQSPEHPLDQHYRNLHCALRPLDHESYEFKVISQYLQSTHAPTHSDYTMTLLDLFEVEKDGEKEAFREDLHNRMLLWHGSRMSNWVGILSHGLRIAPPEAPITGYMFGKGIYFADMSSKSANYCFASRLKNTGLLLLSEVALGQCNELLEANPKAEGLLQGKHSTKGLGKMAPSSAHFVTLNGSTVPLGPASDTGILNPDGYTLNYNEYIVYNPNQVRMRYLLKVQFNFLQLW

`CC#Cc1cc(C)c2nc(CSc3ncccn3)[nH]c(=O)c2c1` displayed an IC50 in experiment [1] of 3300 nM.
Consider `Cc1cc(Br)cc2c(=O)[nH]c(CSc3ccc(C(=O)O)cc3)nc12`, for which the IC50 in experiment [2] turned out to be 1900 nM.
As to `Cc1cc(Br)cc2c(=O)[nH]c(CSc3ncccn3)nc12`, the IC50 in experiment [2] was found to be 800 nM; in experiment [3], 2500 nM; in experiment [4] it was 2000 nM.
As for `Cc1cc(I)cc2c(=O)[nH]c(CSc3ncccn3)nc12`, the IC50 in experiment [2] is 2700 nM.
For `Cc1cccc2c(=O)[nH]c(CSc3ncccn3)nc12`, the IC50 in experiment [5] came to 200 nM; in experiment [4], 800 nM.
`Cc1cc(C)c2nc(CSc3ncccn3)[nH]c(=O)c2c1`: the half-inhibitory concentration (IC50) was determined as 500 nM in experiment [2] and 100 nM in experiment [3].
For the compound `Cc1cc(I)cc2c(=O)[nH]c(CSc3ccc(C(=O)O)cc3)nc12`, the IC50 in experiment [2] amounted to 800 nM.
